Experimental data: ChEMBL document CHEMBL4229382, “Phenylthiazoles with tert-Butyl side chain: Metabolically stable with anti-biofilm activity” (Eur J Med Chem, 2018)
Values after ≈ are worked out from the molar mass of the structure shown.

Columns and labels:
Staphylococcus aureus [1] = test: Bactericidal activity against methicillin-resistant Staphylococcus aureus NRS119 incubated fo 18 hrs followed by re-plating on tryptic soy agar plates at 37 degC for 18 hrs by broth microdilution assay; type: functional; details: NRS119, 18 h
Staphylococcus aureus [2] = test: Antibacterial activity against methicillin-resistant Staphylococcus aureus NRS123 USA400 after 18 hrs by broth microdilution assay; type: functional; details: NRS123 USA400, 18 h
Procedure, shortened: (§1)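 Broth microdilution: inoculum from 0.5 McFarland suspension diluted to about 5 × 10^5 CFU/mL. Media were cation-adjusted Mueller-Hinton broth for staphylococci, brain heart infusion for E. faecium, and tryptone soya broth for E. faecalis, S. pneumoniae and L. monocytogenes.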

Staphylococcus aureus [3] = test: Antibacterial activity against methicillin-resistant Staphylococcus aureus NRS385 after 18 hrs by broth microdilution assay; type: functional; details: NRS385, 18 h; procedure, shortened: as §1
Staphylococcus aureus [4] = test: Antibacterial activity against vancomycin-resistant Staphylococcus aureus VRS10 after 18 hrs by broth microdilution assay; type: functional; details: VRS10, 18 h; procedure, shortened: as §1
Streptococcus pneumoniae [5] = test: Antibacterial activity against cephalosporin-resistant Streptococcus pneumoniae ATCC 51916 after 18 hrs by broth microdilution assay; type: functional; details: ATCC 51916, 18 h; procedure, shortened: as §1
Staphylococcus aureus [6] = test: Bactericidal activity against methicillin-sensitive Staphylococcus aureus NRS107 incubated fo 18 hrs followed by re-plating on tryptic soy agar plates at 37 degC for 18 hrs by broth microdilution assay; type: functional; details: NRS107, 18 h
Staphylococcus aureus [7] = test: Antibacterial activity against methicillin-resistant Staphylococcus aureus NRS384 USA300 after 18 hrs by broth microdilution assay; type: functional; details: NRS384 USA300, 18 h; procedure, shortened: as §1
Staphylococcus aureus [8] = test: Bactericidal activity against methicillin-sensitive Staphylococcus aureus ATCC 6538 incubated fo 18 hrs followed by re-plating on tryptic soy agar plates at 37 degC for 18 hrs by broth microdilution assay; type: functional; details: ATCC 6538, 18 h
Staphylococcus aureus [9] = test: Inhibition of biofilm formation in methicillin-resistant Staphylococcus aureus NRS384 USA300 at 1 time MIC after 24 hrs by crystal violet staining-based spectrophotometric analysis relative to control; parameters: scale not given: the % may be the effect or the level left
Staphylococcus aureus [10] = test: Bactericidal activity against methicillin-resistant Staphylococcus aureus NRS384 USA300 incubated fo 18 hrs followed by re-plating on tryptic soy agar plates at 37 degC for 18 hrs by broth microdilution assay; type: functional; details: NRS384 USA300, 18 h
Enterococcus faecalis [11] = test: Bactericidal activity against vancomycin-resistant Enterococcus faecalis ATCC 51299 incubated fo 18 hrs followed by re-plating on tryptic soy agar plates at 37 degC for 18 hrs by broth microdilution assay; type: functional; details: ATCC 51299, 18 h
Enterococcus faecalis [12] = test: Antibacterial activity against vancomycin-resistant Enterococcus faecalis ATCC 51299 after 18 hrs by broth microdilution assay; type: functional; details: ATCC 51299, 18 h; procedure, shortened: as §1
Staphylococcus aureus [13] = test: Bactericidal activity against methicillin-resistant Staphylococcus aureus NRS385 incubated fo 18 hrs followed by re-plating on tryptic soy agar plates at 37 degC for 18 hrs by broth microdilution assay; type: functional; details: NRS385, 18 h
Streptococcus pneumoniae [14] = test: Antibacterial activity against methicillin-resistant Streptococcus pneumoniae ATCC 700677 after 18 hrs by broth microdilution assay; type: functional; details: ATCC 700677, 18 h; procedure, shortened: as §1
Staphylococcus aureus [15] = test: Antibacterial activity against methicillin-resistant Staphylococcus aureus NRS119 after 18 hrs by broth microdilution assay; type: functional; details: NRS119, 18 h; procedure, shortened: as §1
Staphylococcus aureus [16] = test: Inhibition of biofilm formation in methicillin-resistant Staphylococcus aureus NRS384 USA300 after 24 hrs by crystal violet staining-based spectrophotometric analysis
[17] = test system: Staphylococcus epidermidis; test: Bactericidal activity against methicillin-resistant Staphylococcus epidermidis NRS101 incubated fo 18 hrs followed by re-plating on tryptic soy agar plates at 37 degC for 18 hrs by broth microdilution assay; type: functional; details: NRS101, 18 h
Staphylococcus aureus [18] = test: Bactericidal activity against vancomycin-resistant Staphylococcus aureus VRS10 incubated fo 18 hrs followed by re-plating on tryptic soy agar plates at 37 degC for 18 hrs by broth microdilution assay; type: functional; details: VRS10, 18 h
Streptococcus pneumoniae [19] = test: Bactericidal activity against methicillin-resistant Streptococcus pneumoniae ATCC 700677 incubated fo 18 hrs followed by re-plating on tryptic soy agar plates at 37 degC for 18 hrs by broth microdilution assay; type: functional; details: ATCC 700677, 18 h
Enterococcus faecium [20] = test: Antibacterial activity against vancomycin-resistant Enterococcus faecium ATCC 700221 after 18 hrs by broth microdilution assay; type: functional; details: ATCC 700221, 18 h; procedure, shortened: as §1
Staphylococcus aureus [21] = test: Antibacterial activity against vancomycin-resistant Staphylococcus aureus VRS12 after 18 hrs by broth microdilution assay; type: functional; details: VRS12, 18 h; procedure, shortened: as §1
[22] = test system: Staphylococcus epidermidis; test: Antibacterial activity against methicillin-resistant Staphylococcus epidermidis NRS101 after 18 hrs by broth microdilution assay; type: functional; details: NRS101, 18 h; procedure, shortened: as §1
Staphylococcus aureus [23] = test: Antibacterial activity against methicillin-resistant Staphylococcus aureus NRS123 USA400 assessed as reduction in bacterial burden within 6 hrs by time kill assay; type: functional
Procedure, shortened: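 Samples taken at 0, 2, 4, 6, 8, 12 and 24 h were serially diluted in PBS, plated on TSA and incubated ≥18 h for viable CFU/mL. DMSO was the negative control; two independent experiments.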

Staphylococcus aureus [24] = test: Bactericidal activity against methicillin-resistant Staphylococcus aureus NRS386 incubated fo 18 hrs followed by re-plating on tryptic soy agar plates at 37 degC for 18 hrs by broth microdilution assay; type: functional; details: NRS386, 18 h
Staphylococcus aureus [25] = test: Bactericidal activity against methicillin-resistant Staphylococcus aureus NRS123 USA400 incubated fo 18 hrs followed by re-plating on tryptic soy agar plates at 37 degC for 18 hrs by broth microdilution assay; type: functional; details: NRS123 USA400, 18 h
Listeria monocytogenes [26] = test: Antibacterial activity against Listeria monocytogenes ATCC 19111 after 18 hrs by broth microdilution assay; type: functional; details: ATCC 19111, 18 h
Listeria monocytogenes [27] = test: Selectivity ratio of MBC to MIC for Listeria monocytogenes ATCC 19111; type: functional
Staphylococcus aureus [28] = test: Antibacterial activity against methicillin-sensitive Staphylococcus aureus NRS107 after 18 hrs by broth microdilution assay; type: functional; details: NRS107, 18 h; procedure, shortened: as §1
Caco-2 = test: Cytotoxicity against human Caco2 cells at 32 ug/ml after 2 hrs by MTS assay; type: cell-based; details: caco-2, 2 h
Procedure, shortened: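 Caco-2 cells grown in DMEM with 20% FBS, non-essential amino acids and penicillin-streptomycin, 37 °C, 5% CO2; exposed in triplicate to compounds (16, 32, 64 µg/mL) for 2 h; MTS added, 4 h further incubation, OD490 read; viability as percent of DMSO-treated controls; two independent experiments.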

Enterococcus faecium [29] = test: Bactericidal activity against vancomycin-resistant Enterococcus faecium ATCC 700221 incubated fo 18 hrs followed by re-plating on tryptic soy agar plates at 37 degC for 18 hrs by broth microdilution assay; details: ATCC 700221, 18 h
Staphylococcus aureus [30] = test: Antibacterial activity against methicillin-resistant Staphylococcus aureus 2658 RCMB after 18 hrs by broth microdilution assay; type: functional; procedure, shortened: as §1
Staphylococcus aureus [31] = test: Antibacterial activity against methicillin-resistant Staphylococcus aureus NRS386 after 18 hrs by broth microdilution assay; type: functional; details: NRS386, 18 h; procedure, shortened: as §1
Staphylococcus aureus [32] = test: Inhibition of biofilm formation in methicillin-resistant Staphylococcus aureus NRS384 USA300 at 2 times MIC after 24 hrs by crystal violet staining-based spectrophotometric analysis relative to control; parameters: scale not given: the % may be the effect or the level left
Staphylococcus aureus [33] = test: Antibacterial activity against methicillin-sensitive Staphylococcus aureus ATCC 6538 after 18 hrs by broth microdilution assay; type: functional; details: ATCC 6538, 18 h; procedure, shortened: as §1
Streptococcus pneumoniae [34] = test: Bactericidal activity against cephalosporin-resistant Streptococcus pneumoniae ATCC 51916 incubated fo 18 hrs followed by re-plating on tryptic soy agar plates at 37 degC for 18 hrs by broth microdilution assay; type: functional; details: ATCC 51916, 18 h
Staphylococcus aureus [35] = test: Bactericidal activity against vancomycin-resistant Staphylococcus aureus VRS12 incubated fo 18 hrs followed by re-plating on tryptic soy agar plates at 37 degC for 18 hrs by broth microdilution assay; type: functional; details: VRS12, 18 h

Cc1nc(-c2ccc(C(C)(C)C)cc2)sc1-c1ccnc(NC(=N)c2ccccn2)n1
MBC (Staphylococcus aureus [1]): 4 µg/mL (≈ 9.33 µM)
MIC (Staphylococcus aureus [2]): 2 µg/mL (≈ 4.67 µM)
MIC (Staphylococcus aureus [3]): 4 µg/mL (≈ 9.33 µM)
MIC (Staphylococcus aureus [4]): 2 µg/mL (≈ 4.67 µM)
MIC (Streptococcus pneumoniae [5]): 4 µg/mL (≈ 9.33 µM)
MBC (Staphylococcus aureus [6]): > 64 µg/mL
MIC (Staphylococcus aureus [7]): 4 µg/mL (≈ 9.33 µM)
MBC (Staphylococcus aureus [8]): 4 µg/mL (≈ 9.33 µM)
Activity (Staphylococcus aureus [9]): 44%
MBC (Staphylococcus aureus [10]): 4 µg/mL (≈ 9.33 µM)
MBC (Enterococcus faecalis [11]): > 64 µg/mL
MIC (Enterococcus faecalis [12]): 64 µg/mL (≈ 149 µM)
MBC (Staphylococcus aureus [13]): 4 µg/mL (≈ 9.33 µM)
MIC (Streptococcus pneumoniae [14]): 8 µg/mL (≈ 18.7 µM)
MIC (Staphylococcus aureus [15]): 4 µg/mL (≈ 9.33 µM)
inhibition (Staphylococcus aureus [16]): Dose-dependent effect
MBC [17]: > 64 µg/mL
MBC (Staphylococcus aureus [18]): 4 µg/mL (≈ 9.33 µM)
MBC (Streptococcus pneumoniae [19]): 8 µg/mL (≈ 18.7 µM)
MIC (Enterococcus faecium [20]): 4 µg/mL (≈ 9.33 µM)
MIC (Staphylococcus aureus [21]): 4 µg/mL (≈ 9.33 µM)
MIC [22]: 64 µg/mL (≈ 149 µM)
Activity (Staphylococcus aureus [23]): 3 log10CFU/ml
MBC (Staphylococcus aureus [24]): 2 µg/mL (≈ 4.67 µM)
MBC (Staphylococcus aureus [25]): 2 µg/mL (≈ 4.67 µM)
MIC (Listeria monocytogenes [26]): 2 µg/mL (≈ 4.67 µM)
Ratio (Listeria monocytogenes [27]): >3
MIC (Staphylococcus aureus [28]): 64 µg/mL (≈ 149 µM)
Activity (Caco-2): Toxic
MBC (Enterococcus faecium [29]): 32 µg/mL (≈ 74.7 µM)
MIC (Staphylococcus aureus [30]): 0.78 µg/mL (≈ 1.82 µM)
MIC (Staphylococcus aureus [31]): 2 µg/mL (≈ 4.67 µM)
Activity (Staphylococcus aureus [32]): 49%
MIC (Staphylococcus aureus [33]): 2 µg/mL (≈ 4.67 µM)
MBC (Streptococcus pneumoniae [34]): 4 µg/mL (≈ 9.33 µM)
MBC (Staphylococcus aureus [35]): 4 µg/mL (≈ 9.33 µM)
